From PubChem
RGS4 act = RGS4 potentiation or activation. HEK293 M3R/inducible RGS4, carbachol calcium flux Fluo4; active compounds read low. B-score at 10 µM. 310,000 compounds, 0.92% hits. AID 463111;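 active = B-score of the integrated calcium signal more than 4 SD below the library mean, with starting fluorescence not abnormally high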;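 note: negative B-score means reduced calcium response which marks RGS4 activation or potentiation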
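Assay system: HEK293 FlpIn-TREx cells, stable M3R, doxycycline-inducible RGS4 / Probe or stimulus: carbachol, ECmax concentration / Times: overnight RGS4 induction, 30 min dye load 37 °C, 20 min compound RT / Signal: kinetic calcium fluorescence imaging with Fluo4-AM dye, 2 µM / Measure: Agonist-evoked peak-minus-minimum fluorescence over baseline, integrated ratio, B score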
MrgX1 agonist = human MrgX1 receptor agonism, primary screen; Q96LB2; MrgX1-HEK293 cells, Fluo-4 calcium fluorescence, agonist mode; active compounds read high; 310,000 compounds, 0.44% hits; B-score at 10 µM; AID 588627;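 active = calcium response B-score plate-corrected fluorescence ratio at least 3 library SD, with starting fluorescence B-score inside 5 SD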
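Test system: HEK293 cells stably expressing human MrgX1 receptor; amount: 15,000 cells per well; doses: compound delivered in addition one of three; times: overnight plating before 1 h dye loading; detection: Fluo-4 NW calcium-flux fluorescence, kinetic read; read-out basis: B-scored fluorescence response ratio; controls: positive and negative controls per plate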
MrgX1 PAM = human MrgX1 positive allosteric modulation, primary screen. 310,000 compounds, 0.63% hits. MrgX1-HEK293, Fluo-4 calcium flux, FDSS; active compounds read high. B-score at 10 µM. Q96LB2;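 active = plate-corrected calcium response at least 3 library SD above typical, normal starting fluorescence, not activating the receptor alone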;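 note: compound read alongside a low EC10 to EC30 dose of BAM8-22 agonist; peak minus trough fluorescence over baseline measured at the second addition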
RGS4 inh = human RGS4 inhibition; AID 463165; 310,000 compounds, 0.45% hits; P49798; HEK293 M3R/RGS4 inducible, Fluo-4 calcium flux; active compounds read high; triggered by carbachol at its EC20; B-score at 10 µM;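 active = B-score, a plate-corrected calcium signal, over three deviations above library mean, with baseline fluorescence within five deviations of library mean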;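 note: RGS4 expression induced by doxycycline in cells with stable M3 receptor; B-score is computed from the integrated fluorescence ratio over baseline after carbachol; higher B-score means a larger calcium signal and so more RGS4 inhibition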
KCC2 mod = KCC2 (human) Cl- transport modulation | B-score of Tl+ flux slope (higher = more flux/activation; lower = inhibition) at 10 µM | Q9H2X9 | KCC2 cells, thallium flux FluoZin-2 fluorescence | 190,000 compounds, 2.2% hits;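 active = thallium flux slope and its plate-corrected score both differing from the plate sample mean at a set confidence after two filtering rounds, in either direction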;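 note: slope of fluorescence scaled to starting intensity during 10 to 20 s after thallium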
Target sequence (Q9H2X9 whole entry, looked up): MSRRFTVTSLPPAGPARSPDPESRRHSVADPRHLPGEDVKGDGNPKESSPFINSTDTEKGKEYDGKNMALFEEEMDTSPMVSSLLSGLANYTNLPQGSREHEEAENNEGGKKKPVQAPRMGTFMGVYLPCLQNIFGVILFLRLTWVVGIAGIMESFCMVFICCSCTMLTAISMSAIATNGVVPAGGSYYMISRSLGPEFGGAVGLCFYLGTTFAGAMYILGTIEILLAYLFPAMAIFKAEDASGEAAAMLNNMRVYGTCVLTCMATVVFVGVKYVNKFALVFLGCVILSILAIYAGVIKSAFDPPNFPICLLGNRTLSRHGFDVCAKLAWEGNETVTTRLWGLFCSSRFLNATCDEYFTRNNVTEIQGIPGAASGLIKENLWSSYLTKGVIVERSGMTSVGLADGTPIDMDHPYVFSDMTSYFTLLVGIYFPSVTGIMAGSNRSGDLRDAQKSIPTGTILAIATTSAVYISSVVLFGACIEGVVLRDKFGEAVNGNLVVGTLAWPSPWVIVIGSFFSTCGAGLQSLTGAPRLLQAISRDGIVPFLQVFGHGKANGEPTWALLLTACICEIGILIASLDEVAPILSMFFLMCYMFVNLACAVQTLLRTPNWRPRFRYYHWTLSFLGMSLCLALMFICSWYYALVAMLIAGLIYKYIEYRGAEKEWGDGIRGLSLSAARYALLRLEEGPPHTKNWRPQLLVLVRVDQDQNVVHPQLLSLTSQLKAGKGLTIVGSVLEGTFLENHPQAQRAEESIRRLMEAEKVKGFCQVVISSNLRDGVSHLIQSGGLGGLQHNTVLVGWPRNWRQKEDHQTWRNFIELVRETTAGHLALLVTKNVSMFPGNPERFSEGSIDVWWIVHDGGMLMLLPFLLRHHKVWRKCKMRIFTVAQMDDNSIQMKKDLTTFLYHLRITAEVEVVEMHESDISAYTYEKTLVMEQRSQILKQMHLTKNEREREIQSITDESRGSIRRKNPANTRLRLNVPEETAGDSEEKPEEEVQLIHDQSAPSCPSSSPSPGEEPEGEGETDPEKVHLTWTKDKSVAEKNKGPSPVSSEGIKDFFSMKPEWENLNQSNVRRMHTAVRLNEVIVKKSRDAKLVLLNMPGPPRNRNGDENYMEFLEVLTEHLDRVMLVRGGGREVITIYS
MrgX1 antag = antagonists of human MrgX1 receptor; AID 588676; MRGX1-HEK293 calcium flux, Fluo-4, BAM8-22 antagonism; active compounds read low; Q96LB2; B-score at 10 µM; 310,000 compounds, 1.3% hits;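 active = calcium-response B-score plate-corrected more than 3 library SD below zero, starting fluorescence within 5 deviations, no agonist response on first addition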;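 note: peak minus trough fluorescence over baseline after final BAM8-22 challenge near maximal dose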
MrgX1 PAM conf = confirmation of human MrgX1 receptor positive allosteric modulators; activation (ratio percentage), % at 10 µM; 1,200 compounds, 13% hits; MrgX1-HEK293, Fluo-4 calcium fluorescence, FDSS; shares compounds with MrgX1 PAM; AID 602413;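 active = ratio at least 3 SD above the weak peptide control, stable starting fluorescence, no direct agonism earlier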;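 note: compound followed by low BAM8-22 agonist challenge near EC20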
MrgX1 antag conf = reconfirmed antagonist of human MrgX1 receptor signaling. 2,300 compounds, 19% hits. MrgX1-HEK293, BAM8-22 calcium flux, Fluo-4; active compounds read low. remaining BAM8-22 calcium response % of control (active compounds read low), % at 10 µM. shares compounds with MrgX1 antag;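 active = remaining agonist calcium response no higher than 100% minus 3 SD of agonist-only control wells, with starting fluorescence near control levels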;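 note: agonist BAM8-22 given at a near maximal EC90 to ECmax level; peak minus minimum fluorescence divided by baseline after agonist addition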
HEK293 Ca flux = counter-screen for MrgX1 antagonists: effect in parental HEK293 cells | shares compounds with MrgX1 antag | Fluo-4 calcium fluorescence, FDSS | fluorescence ratio F(max-min)/F0 at 10 µM | 4,000 compounds, 2% hits | AID 624111;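 active = duplicate-averaged calcium fluorescence ratio at least three times the standard deviation of buffer wells, a nonspecific response in parental cells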
HEK293 Ca counter = MrgX1 allosteric activator counter-screen hit in parental HEK293 cells; 4,000 compounds, 0.4% hits; parental HEK293 calcium flux, Fluo-4 fluorescence ratio; active compounds read high; shares compounds with MrgX1 antag; AID 624114; fluorescence ratio F(max-min)/F0 at 10 µM;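 active = calcium fluorescence ratio, averaged over duplicates, at least 3 SD of the buffer-well ratio, meaning a nonspecific response in receptor-free cells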;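 note: untransfected parental HEK293 lacking MrgX1 used as counterscreen for MrgX1 allosteric activators; fluorescence change taken during the second addition on a kinetic imager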
HEK293 Ca cntr2 = activity in parental HEK293 cells lacking MrgX1 receptor; 4,000 compounds, 8.7% hits; shares compounds with MrgX1 antag; Fluo-4 calcium fluorescence (FDSS); active compounds read high; fluorescence ratio F(max-min)/F0 at 10 µM;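 active = calcium fluorescence ratio at least three times the spread of buffer wells, meaning a non-specific response in parental cells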
Large screens that a line does not name were inactive (follow-up assays come after a bar, where shown). Only some compounds are listed: those with a hit (about 4.7% of all), similar ones and a draw of the others.

COc1cc(/C=C2/C(=N)N3N=C(CC(=O)N4CCOCC4)SC3=NC2=O)ccc1OCc1ccccc1	MrgX1 PAM 19 (no result: KCC2 mod) | MrgX1 PAM conf 12% | HEK293 Ca flux inactive | HEK293 Ca counter inactive | HEK293 Ca cntr2 inactive
CN(C)c1ccc(C(=O)Nc2nc3c(s2)CCCC3)cc1	none
CCOc1ccccc1N(CC(=O)NC1CCCCC1)S(=O)(=O)c1ccc(C)cc1	MrgX1 PAM 9.2 (no result: KCC2 mod) | MrgX1 PAM conf inactive | HEK293 Ca flux inactive | HEK293 Ca counter inactive | HEK293 Ca cntr2 inactive
COc1ccc(CC(=O)N(c2ccccc2)c2nc(C)cs2)cc1	MrgX1 PAM 11 | MrgX1 PAM conf inactive | HEK293 Ca flux inactive | HEK293 Ca counter inactive | HEK293 Ca cntr2 inactive
COc1ccc(/C=C/c2ccc3cccc(O)c3n2)c(OC)c1OC	none (no result: KCC2 mod)
COc1ccccc1NC(=O)Nc1nc(CC(=O)Nc2ccc(OC)c(OC)c2)cs1	none (no result: KCC2 mod)
CC(=O)N1c2ccc(S(=O)(=O)NCC3CCC(C(=O)Nc4cccc(C)n4)CC3)cc2CC1C (centres undefined)	none (no result: KCC2 mod)
O=C(CCl)Nc1cccc(S(=O)(=O)NC2=NCCC2)c1	MrgX1 PAM 7.9 | MrgX1 PAM conf inactive | HEK293 Ca flux inactive | HEK293 Ca counter inactive | HEK293 Ca cntr2 inactive
COc1cccc(CN2CC(C(=O)NCCN3CCOCC3)CCC2=O)c1 (centres undefined)	none (no result: KCC2 mod)
CCN(CC)S(=O)(=O)c1cccc(NC(=O)COC(=O)C2CC3C=CC2C3)c1 (centres undefined)	MrgX1 PAM 6.5 | MrgX1 PAM conf inactive | HEK293 Ca flux inactive | HEK293 Ca counter inactive | HEK293 Ca cntr2 inactive
O=C(Nc1nccs1)c1csc2c1CCCC2	MrgX1 PAM 12 | MrgX1 PAM conf inactive | HEK293 Ca flux inactive | HEK293 Ca counter inactive | HEK293 Ca cntr2 inactive
CCOc1ccc(OCCC(=O)N(CCCOC)c2c(N)n(Cc3ccccc3)c(=O)[nH]c2=O)cc1	none (no result: KCC2 mod)
Cc1cc(C)n(/N=C/c2cc(Cl)cc(Cl)c2O)c(=O)c1	MrgX1 PAM 21 | MrgX1 PAM conf inactive | HEK293 Ca flux 0.43 | HEK293 Ca counter inactive | HEK293 Ca cntr2 77
COc1ccccc1NS(=O)(=O)c1cc(-c2cnc(C3CC3)o2)ccc1C	MrgX1 PAM 14 (no result: KCC2 mod) | MrgX1 PAM conf inactive | HEK293 Ca flux inactive | HEK293 Ca counter inactive | HEK293 Ca cntr2 inactive
C=CCn1c(SCCOc2ccccc2)nnc1C(C)NC(=O)c1ccccc1 (centres undefined)	none (no result: KCC2 mod)
CCCn1c(SCC(=O)Nc2ccccc2Cl)n[nH]c1=O	MrgX1 PAM 6.6 | MrgX1 PAM conf inactive | HEK293 Ca flux inactive | HEK293 Ca counter inactive | HEK293 Ca cntr2 inactive
C/C=C/C(=O)N1CC2(CC(c3cccc(NC(=O)/C(C)=C/C)c3)=NO2)C[C@H]1C(N)=O (some centres undefined)	none
O=C1/C(=C\c2ccccn2)SC(=S)N1Nc1ncc(C(F)(F)F)cc1Cl	none
CCC(C)(C)n1nnnc1C(c1ccc(Cl)cc1)N1CCN(C)CC1 (centres undefined)	MrgX1 PAM 11.2 | MrgX1 PAM conf inactive | HEK293 Ca flux inactive | HEK293 Ca counter inactive | HEK293 Ca cntr2 inactive
COCCNC(=S)Nc1ccccc1[N+](=O)[O-]	none
COc1ccc(Cl)cc1NC(=O)C1COc2ccccc2O1 (centres undefined)	none
NC(=S)Nc1cccc2cc3ccccc3cc12	none (no result: KCC2 mod)
COc1cccc(-c2nn(-c3ccccc3)cc2CO)c1	MrgX1 PAM 12 | MrgX1 PAM conf inactive | HEK293 Ca flux inactive | HEK293 Ca counter inactive | HEK293 Ca cntr2 inactive
COc1ccccc1NC(=O)COC(=O)CCn1c(C)csc1=O	none (no result: KCC2 mod)
CCCCCC(=O)Nc1cccc(C2=NOC3(C2)C[C@@H](C(N)=O)N(C(=O)c2cc([N+](=O)[O-])cc([N+](=O)[O-])c2C)C3)c1 (some centres undefined)	none
COC(=O)c1ccccc1NC(=O)C1CCN(C(=O)Cc2ccccc2)CC1	none (no result: KCC2 mod)
C=CCNc1nc(SCC=C)nc2ccsc12	MrgX1 PAM 7.4 | MrgX1 PAM conf inactive | HEK293 Ca flux inactive | HEK293 Ca counter inactive | HEK293 Ca cntr2 inactive
Cc1sc2ncn(C(C)C(=O)OC3CCCCC3)c(=O)c2c1C (centres undefined)	MrgX1 PAM 9.2 | MrgX1 PAM conf inactive | HEK293 Ca flux inactive | HEK293 Ca counter inactive | HEK293 Ca cntr2 inactive
O=S(=O)(c1ccccc1Br)N1CCN(c2ncccn2)CC1	MrgX1 PAM 6.7 (no result: KCC2 mod) | MrgX1 PAM conf inactive | HEK293 Ca flux inactive | HEK293 Ca counter inactive | HEK293 Ca cntr2 inactive
CCOC(=O)c1c(C)nc2c(c1-c1ccc(Cl)cc1)C(=O)CC(C)(C)C2	MrgX1 PAM 8.6, MrgX1 antag -4.8 | MrgX1 PAM conf inactive | MrgX1 antag conf inactive | HEK293 Ca flux inactive | HEK293 Ca counter inactive | HEK293 Ca cntr2 inactive
O=S(=O)(Oc1ccc(C(=S)N2CCOCC2)cc1)c1ccc(Cl)cc1	none (no result: KCC2 mod)
O/N=C/c1cn(-c2ccccc2)nc1-c1ccc2c(c1)OCCO2	none
O=C1NC(Cc2ccccc2)C(=O)Nc2ccc(Br)cc21 (centres undefined)	MrgX1 PAM 9.1 (no result: KCC2 mod) | MrgX1 PAM conf inactive | HEK293 Ca flux inactive | HEK293 Ca counter inactive | HEK293 Ca cntr2 inactive
O=C(c1ccc(Br)cc1)N1CCN(Cc2ccccc2)CC1	MrgX1 PAM 6.45 (no result: KCC2 mod) | MrgX1 PAM conf inactive | HEK293 Ca flux inactive | HEK293 Ca counter inactive | HEK293 Ca cntr2 inactive
CC(=O)Nc1ccc(NC(=O)CN(c2ccc([N+](=O)[O-])cc2)S(=O)(=O)c2ccccc2)cc1	none (no result: KCC2 mod)
COc1cc(C(C)=O)ccc1OCCCOc1cccc2cccnc12	none (no result: KCC2 mod)
CCC(C)N(C(=O)CSc1nc2ccc(OC)cc2[nH]1)C1CCS(=O)(=O)C1 (centres undefined)	none (no result: KCC2 mod)
S=C(NCCc1ccccc1)Nc1ccc(Cl)cc1	none
COc1ccc(C(O)c2nccc3cc(OC)c(OC)cc23)cc1OC (centres undefined)	MrgX1 PAM 9.5 | MrgX1 PAM conf inactive | HEK293 Ca flux inactive | HEK293 Ca counter inactive | HEK293 Ca cntr2 inactive
